Measured values reported in ChEMBL document CHEMBL5247599, “New β-arylchalcogeno amines with procognitive properties targeting Carbonic Anhydrases and Monoamine Oxidases” (Eur J Med Chem, 2022).
pIC50: −log10 of the molar value. Blank lines part the entries; values can stand above or below the molecule they belong to.

Experiments:
[1] = biological target: Carbonic anhydrase 1 (Homo sapiens) (UniProt P00915); assay: Binding affinity to human CA1 by phenol red dye based stopped flow CO2 hydration assay; conditions: filed as activator
Method in brief: (§1)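 Purified recombinant human CA isoforms. CA-catalysed CO2 hydration was followed by stopped-flow with phenol red at 557 nm, taking initial rates over 10–100 s from at least six traces of the first 5–10% of reaction. Uncatalysed rates were subtracted. Activator stocks were 0.1 mM in deionised water, diluted down to 0.1 nM in assay buffer. K_A came from non-linear least-squares Michaelis–Menten fitting.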

[2] = biological target: Carbonic anhydrase 2 (Homo sapiens) (UniProt P00918); assay: Binding affinity to human CA2 by phenol red dye based stopped flow CO2 hydration assay; method in brief: as §1
[3] = biological target: Carbonic anhydrase 3 (Homo sapiens) (UniProt P07451); assay: Binding affinity to human CA3 by phenol red dye based stopped flow CO2 hydration assay; conditions: filed as activator; method in brief: as §1
[4] = biological target: Carbonic anhydrase 4 (Homo sapiens) (UniProt P22748); assay: Binding affinity to human CA4 by phenol red dye based stopped flow CO2 hydration assay; conditions: filed as activator; method in brief: as §1
[5] = biological target: Carbonic anhydrase 5A, mitochondrial (Homo sapiens) (UniProt P35218); assay: Binding affinity to human CA5a by phenol red dye based stopped flow CO2 hydration assay; conditions: filed as activator; method in brief: as §1
[6] = biological target: Carbonic anhydrase 5B, mitochondrial (Homo sapiens) (UniProt Q9Y2D0); assay: Binding affinity to human CA5b by phenol red dye based stopped flow CO2 hydration assay; conditions: filed as activator; method in brief: as §1
[7] = biological target: Carbonic anhydrase 6 (Homo sapiens) (UniProt P23280); assay: Binding affinity to human CA6 by phenol red dye based stopped flow CO2 hydration assay; conditions: filed as activator; method in brief: as §1
[8] = biological target: Carbonic anhydrase 7 (Homo sapiens) (UniProt P43166); assay: Binding affinity to human CA7 by phenol red dye based stopped flow CO2 hydration assay; conditions: filed as activator; method in brief: as §1
[9] = biological target: Carbonic anhydrase 9 (Homo sapiens) (UniProt Q16790); assay: Binding affinity to human CA9 by phenol red dye based stopped flow CO2 hydration assay; conditions: filed as activator; method in brief: as §1
[10] = biological target: Carbonic anhydrase 12 (Homo sapiens) (UniProt O43570); assay: Binding affinity to human CA12 by phenol red dye based stopped flow CO2 hydration assay; conditions: filed as activator; method in brief: as §1
[11] = biological target: Carbonic anhydrase 13 (Homo sapiens) (UniProt Q8N1Q1); assay: Binding affinity to human CA13 by phenol red dye based stopped flow CO2 hydration assay; conditions: filed as activator; method in brief: as §1
[12] = biological target: Carbonic anhydrase 14 (Homo sapiens) (UniProt Q9ULX7); assay: Binding affinity to human CA14 by phenol red dye based stopped flow CO2 hydration assay; conditions: filed as activator; method in brief: as §1
[13] = biological target: T1, Amine oxidase [flavin-containing] A (Homo sapiens, UniProt P21397); assay: Inhibition of human recombinant MAO-A assessed as inhibition of 4-hydroxyquinoline formation using kynuramine as substrate by fluorescence spectrophotometry analysis
T1 sequence (P21397 whole entry): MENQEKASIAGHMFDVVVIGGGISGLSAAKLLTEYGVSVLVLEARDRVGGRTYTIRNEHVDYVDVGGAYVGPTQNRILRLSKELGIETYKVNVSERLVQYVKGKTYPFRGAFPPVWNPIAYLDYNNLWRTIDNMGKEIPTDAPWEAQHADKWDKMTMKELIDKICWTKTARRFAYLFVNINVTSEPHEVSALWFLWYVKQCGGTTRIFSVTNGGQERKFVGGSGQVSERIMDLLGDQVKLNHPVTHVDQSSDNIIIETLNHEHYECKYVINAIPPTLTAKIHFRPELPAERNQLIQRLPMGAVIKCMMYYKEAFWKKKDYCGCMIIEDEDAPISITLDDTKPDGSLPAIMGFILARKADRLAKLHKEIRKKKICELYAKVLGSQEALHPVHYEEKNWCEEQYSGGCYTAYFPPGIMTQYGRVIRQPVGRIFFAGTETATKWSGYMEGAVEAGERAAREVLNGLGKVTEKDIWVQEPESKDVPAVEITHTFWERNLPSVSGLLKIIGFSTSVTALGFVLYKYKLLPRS
Method in brief: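 Recombinant human MAO-A with kynuramine as substrate. The 4-hydroxyquinoline product was quantified by fluorescence spectrophotometry, and IC50 values were determined.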

[14] = biological target: T2, Amine oxidase [flavin-containing] B (Homo sapiens, UniProt P27338)
T2 sequence (P27338 whole entry): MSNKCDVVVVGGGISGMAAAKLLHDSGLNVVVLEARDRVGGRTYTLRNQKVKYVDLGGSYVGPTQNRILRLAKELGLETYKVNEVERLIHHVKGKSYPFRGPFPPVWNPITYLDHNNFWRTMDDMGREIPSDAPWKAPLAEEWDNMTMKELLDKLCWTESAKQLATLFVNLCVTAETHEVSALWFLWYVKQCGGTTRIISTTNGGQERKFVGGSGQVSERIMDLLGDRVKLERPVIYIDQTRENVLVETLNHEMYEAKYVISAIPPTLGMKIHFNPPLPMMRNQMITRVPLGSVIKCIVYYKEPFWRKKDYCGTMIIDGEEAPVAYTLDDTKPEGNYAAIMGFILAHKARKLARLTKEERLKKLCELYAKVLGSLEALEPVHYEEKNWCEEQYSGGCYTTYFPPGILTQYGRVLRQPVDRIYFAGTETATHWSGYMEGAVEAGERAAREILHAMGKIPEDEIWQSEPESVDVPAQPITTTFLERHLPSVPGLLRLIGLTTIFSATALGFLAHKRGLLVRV

Chain of Carbonic anhydrase 3 (Homo sapiens) (P07451 whole entry): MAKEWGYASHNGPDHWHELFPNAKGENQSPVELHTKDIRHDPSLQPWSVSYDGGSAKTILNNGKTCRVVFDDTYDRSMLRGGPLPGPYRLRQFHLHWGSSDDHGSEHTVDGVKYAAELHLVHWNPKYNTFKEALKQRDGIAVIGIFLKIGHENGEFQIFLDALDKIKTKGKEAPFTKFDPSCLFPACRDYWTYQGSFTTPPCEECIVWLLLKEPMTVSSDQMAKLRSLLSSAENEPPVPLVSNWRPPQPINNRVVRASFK
Chain of Carbonic anhydrase 4 (Homo sapiens) (P22748 whole entry): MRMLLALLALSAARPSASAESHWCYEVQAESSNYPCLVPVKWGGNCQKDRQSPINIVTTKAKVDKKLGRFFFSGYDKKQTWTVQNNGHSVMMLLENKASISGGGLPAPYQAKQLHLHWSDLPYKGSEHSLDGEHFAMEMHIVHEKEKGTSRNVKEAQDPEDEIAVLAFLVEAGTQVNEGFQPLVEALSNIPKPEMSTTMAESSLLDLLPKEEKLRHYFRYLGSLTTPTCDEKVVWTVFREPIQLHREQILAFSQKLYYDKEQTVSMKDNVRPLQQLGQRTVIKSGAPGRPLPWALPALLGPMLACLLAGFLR
Chain of Carbonic anhydrase 13 (Homo sapiens) (Q8N1Q1 whole entry, looked up): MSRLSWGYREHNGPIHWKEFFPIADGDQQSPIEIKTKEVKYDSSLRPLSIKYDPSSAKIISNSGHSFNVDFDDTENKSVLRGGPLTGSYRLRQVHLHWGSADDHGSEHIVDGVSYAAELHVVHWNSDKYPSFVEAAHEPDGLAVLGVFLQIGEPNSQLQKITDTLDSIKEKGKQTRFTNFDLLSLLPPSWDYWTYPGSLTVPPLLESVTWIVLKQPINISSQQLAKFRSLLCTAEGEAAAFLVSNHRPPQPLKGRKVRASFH
Chain of Carbonic anhydrase 5A, mitochondrial (Homo sapiens) (P35218 whole entry): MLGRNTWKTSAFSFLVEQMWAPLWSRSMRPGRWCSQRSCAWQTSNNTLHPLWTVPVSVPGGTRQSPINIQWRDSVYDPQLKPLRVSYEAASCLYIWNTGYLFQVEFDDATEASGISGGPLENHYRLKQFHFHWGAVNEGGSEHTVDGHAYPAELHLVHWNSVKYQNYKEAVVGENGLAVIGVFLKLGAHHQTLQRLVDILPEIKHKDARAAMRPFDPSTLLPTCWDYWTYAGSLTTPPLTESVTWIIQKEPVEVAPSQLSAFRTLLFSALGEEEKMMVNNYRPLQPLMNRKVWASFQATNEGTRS
Chain of Carbonic anhydrase 12 (Homo sapiens) (O43570 whole entry): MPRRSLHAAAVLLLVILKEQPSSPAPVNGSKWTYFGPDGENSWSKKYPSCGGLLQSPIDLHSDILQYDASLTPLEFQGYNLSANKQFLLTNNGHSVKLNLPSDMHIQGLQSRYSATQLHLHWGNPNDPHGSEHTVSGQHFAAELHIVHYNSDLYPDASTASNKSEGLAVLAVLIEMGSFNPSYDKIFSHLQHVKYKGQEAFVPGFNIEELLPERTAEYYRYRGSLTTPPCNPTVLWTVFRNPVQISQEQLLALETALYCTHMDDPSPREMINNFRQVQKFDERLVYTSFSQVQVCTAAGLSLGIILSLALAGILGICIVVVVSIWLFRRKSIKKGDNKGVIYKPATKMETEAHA
Chain of Carbonic anhydrase 5B, mitochondrial (Homo sapiens) (Q9Y2D0 whole entry): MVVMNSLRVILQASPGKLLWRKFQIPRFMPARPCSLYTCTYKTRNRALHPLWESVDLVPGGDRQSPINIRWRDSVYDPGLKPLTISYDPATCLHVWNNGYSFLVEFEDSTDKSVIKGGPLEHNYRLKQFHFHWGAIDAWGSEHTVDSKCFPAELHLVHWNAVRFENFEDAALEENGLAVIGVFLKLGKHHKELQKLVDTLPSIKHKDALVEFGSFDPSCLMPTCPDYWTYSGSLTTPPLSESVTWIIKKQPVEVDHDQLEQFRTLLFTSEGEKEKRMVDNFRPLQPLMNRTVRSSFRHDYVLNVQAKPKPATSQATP
Chain of Carbonic anhydrase 7 (Homo sapiens) (P43166 whole entry): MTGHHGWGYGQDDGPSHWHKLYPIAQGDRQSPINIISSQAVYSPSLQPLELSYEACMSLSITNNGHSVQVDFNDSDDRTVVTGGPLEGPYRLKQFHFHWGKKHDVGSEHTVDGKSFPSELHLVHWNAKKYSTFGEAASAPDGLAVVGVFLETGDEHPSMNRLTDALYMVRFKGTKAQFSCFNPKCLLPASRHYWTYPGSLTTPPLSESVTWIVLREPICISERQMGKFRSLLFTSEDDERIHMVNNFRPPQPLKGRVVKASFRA
Chain of Carbonic anhydrase 6 (Homo sapiens) (P23280 whole entry): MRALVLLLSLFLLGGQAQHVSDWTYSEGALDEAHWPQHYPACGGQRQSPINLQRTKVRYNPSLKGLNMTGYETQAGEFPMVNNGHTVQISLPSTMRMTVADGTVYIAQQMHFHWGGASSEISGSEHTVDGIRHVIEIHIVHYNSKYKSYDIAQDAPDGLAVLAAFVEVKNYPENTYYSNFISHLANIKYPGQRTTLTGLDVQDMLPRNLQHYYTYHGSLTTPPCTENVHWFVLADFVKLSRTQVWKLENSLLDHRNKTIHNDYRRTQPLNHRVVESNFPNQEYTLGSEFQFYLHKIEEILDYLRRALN
Chain of Carbonic anhydrase 1 (Homo sapiens) (P00915 2-261 limits assumed): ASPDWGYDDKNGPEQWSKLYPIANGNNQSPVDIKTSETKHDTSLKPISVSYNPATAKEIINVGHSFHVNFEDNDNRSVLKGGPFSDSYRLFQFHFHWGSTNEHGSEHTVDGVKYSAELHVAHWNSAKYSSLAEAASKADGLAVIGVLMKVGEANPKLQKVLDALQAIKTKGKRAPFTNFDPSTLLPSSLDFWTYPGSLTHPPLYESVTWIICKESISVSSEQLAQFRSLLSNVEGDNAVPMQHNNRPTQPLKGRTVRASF
Chain of Carbonic anhydrase 14 (Homo sapiens) (Q9ULX7 whole entry): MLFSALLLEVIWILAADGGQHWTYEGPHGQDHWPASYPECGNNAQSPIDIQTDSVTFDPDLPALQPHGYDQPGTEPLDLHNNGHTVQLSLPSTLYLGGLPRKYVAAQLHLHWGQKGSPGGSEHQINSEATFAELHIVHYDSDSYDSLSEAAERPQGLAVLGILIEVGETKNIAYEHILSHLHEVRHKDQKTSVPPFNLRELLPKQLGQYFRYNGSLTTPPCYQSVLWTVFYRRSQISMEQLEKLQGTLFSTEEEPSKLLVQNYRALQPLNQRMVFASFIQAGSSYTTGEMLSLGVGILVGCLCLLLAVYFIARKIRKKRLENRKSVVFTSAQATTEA

Structure (SMILES): CC(N)C[Te]c1ccccc1 (stereo not drawn)
Ka [1]: 9.9 µM
Ka [2]: > 100 µM
Ka [3]: 59.7 µM
Ka [4]: 5.9 µM
Ka [5]: 14.2 µM
Ka [6]: 21.7 µM
Ka [7]: 73.1 µM
Ka [8]: 41.2 µM
Ka [9]: 22.2 µM
Ka [10]: 52.5 µM
Ka [11]: 49.7 µM
Ka [12]: 3.2 µM
pIC50 [13]: 4.60

Structure (SMILES): COc1ccc([Te]CC(C)N)cc1 (stereo not drawn)
Ka [1]: 4.6 µM
Ka [2]: > 100 µM
Ka [3]: 77.3 µM
Ka [4]: 8.2 µM
Ka [5]: 3.3 µM
Ka [6]: 22.5 µM
Ka [7]: 37.8 µM
Ka [8]: 44.9 µM
Ka [9]: 47.9 µM
Ka [10]: 52.8 µM
Ka [11]: 38.2 µM
Ka [12]: 9.5 µM
pIC50 [13]: 4.85
pIC50 [14]: 4.07

Structure (SMILES): Cc1cccc(C)c1[Se]CC(C)N (stereo not drawn)
Ka [1]: 6 µM
Ka [2]: > 100 µM
Ka [3]: 90.8 µM
Ka [4]: 9.5 µM
Ka [5]: 20.9 µM
Ka [6]: 22.7 µM
Ka [7]: 31.4 µM
Ka [8]: 21.4 µM
Ka [9]: 81.2 µM
Ka [10]: 78.2 µM
Ka [11]: 83.3 µM
Ka [12]: 1.1 µM
pIC50 [13]: 5.77
pIC50 [14]: 5.55

Structure (SMILES): Cc1ccc([Se]CC(C)N)cc1 (stereo not drawn)
Ka [1]: 5.2 µM
Ka [2]: > 100 µM
Ka [3]: 20.3 µM
Ka [4]: 2.2 µM
Ka [5]: 9.1 µM
Ka [6]: 15.7 µM
Ka [7]: 30.5 µM
Ka [8]: 10.4 µM
Ka [9]: 82.5 µM
Ka [10]: 89.7 µM
Ka [11]: 68.6 µM
Ka [12]: 8.3 µM
pIC50 [13]: 5.69
pIC50 [14]: 4.44

Structure (SMILES): CC(N)C[Se]c1ccc(N(C)C)cc1 (stereo not drawn)
Ka [1]: 22.1 µM
Ka ([2]; filed as activator): 45.1 µM
Ka [3]: 72.6 µM
Ka [4]: 9.4 µM
Ka [5]: 14 µM
Ka [6]: 21.8 µM
Ka [7]: 76.5 µM
Ka [8]: 12.1 µM
Ka [9]: 70.1 µM
Ka [10]: 58.5 µM
Ka [11]: 44.1 µM
Ka [12]: 6.7 µM
pIC50 [13]: 5.15
pIC50 [14]: 4.67

Ka [1]: 13.5 µM
Ka [2]: > 100 µM
Ka [3]: 91.7 µM
Ka [4]: 2.2 µM
Ka [5]: 12.9 µM
Ka [6]: 11.5 µM
Ka [7]: 30.9 µM
Ka [8]: 11.4 µM
Ka [9]: 77.9 µM
Ka [10]: 87.9 µM
Ka [11]: 49.3 µM
Ka [12]: 2.9 µM
pIC50 [13]: 5.11
Structure (SMILES): CC(N)CSc1cccc(Br)c1 (stereo not drawn)

Structure (SMILES): COc1ccc([Se]CC(C)N)cc1 (stereo not drawn)
Ka [1]: 21.4 µM
Ka [2]: > 100 µM
Ka [3]: 66.8 µM
Ka [4]: 8.7 µM
Ka [5]: 20.3 µM
Ka [6]: 25.8 µM
Ka [7]: 46.4 µM
Ka [8]: 23.3 µM
Ka [9]: 73.2 µM
Ka [10]: 68.8 µM
Ka [11]: 60.4 µM
Ka [12]: 8.7 µM
pIC50 [13]: 5.92
pIC50 [14]: 4.43

Structure (SMILES): COc1cc([Te]CC(C)N)cc(OC)c1OC (stereo not drawn)
Ka [1]: 9.5 µM
Ka [2]: > 100 µM
Ka [3]: 60.6 µM
Ka [4]: 4.4 µM
Ka [5]: 9.4 µM
Ka [6]: 29.5 µM
Ka [7]: 69.2 µM
Ka [8]: 14.3 µM
Ka [9]: 85.2 µM
Ka [10]: 32.7 µM
Ka [11]: 58.3 µM
Ka [12]: 1.2 µM

Structure (SMILES): Cc1ccc([Te]CC(C)N)cc1 (stereo not drawn)
Ka [1]: 8.2 µM
Ka [2]: > 100 µM
Ka [3]: 73.5 µM
Ka [4]: 5.3 µM
Ka [5]: 4 µM
Ka [6]: 15.7 µM
Ka [7]: 23.6 µM
Ka [8]: 21.9 µM
Ka [9]: 74.4 µM
Ka [10]: 80.4 µM
Ka [11]: 82.7 µM
Ka [12]: 2.4 µM
pIC50 [13]: 5.18

Structure (SMILES): CC(N)C[Se]c1ccc(F)cc1 (stereo not drawn)
Ka [1]: 19.6 µM
Ka [2]: > 100 µM
Ka [3]: 13.1 µM
Ka [4]: 6.1 µM
Ka [5]: 13.1 µM
Ka [6]: 20.2 µM
Ka [7]: 48.5 µM
Ka [8]: 13.4 µM
Ka [9]: 22.8 µM
Ka [10]: 90.6 µM
Ka [11]: 46.9 µM
Ka [12]: 2.6 µM
pIC50 [13]: 4.98
pIC50 [14]: 4.87

Ka [1]: 7.7 µM
Ka [2]: > 100 µM
Ka [3]: 5.4 µM
Ka [4]: 7.4 µM
Ka [5]: 12.4 µM
Ka [6]: 22.7 µM
Ka [7]: 61.6 µM
Ka [8]: 14.8 µM
Ka [9]: 63.3 µM
Ka [10]: 72.9 µM
Ka [11]: 54.4 µM
Ka [12]: 3.8 µM
pIC50 [13]: 5.41
Structure (SMILES): CC(N)CSc1ccc(Br)cc1 (stereo not drawn)
